Reference: ChEMBL document CHEMBL1125318, “4-substituted thiophene- and furan-2-sulfonamides as topical carbonic anhydrase inhibitors” (J Med Chem, 1992)
“And” between values parts separate entries of the source, which are not always exact repeats. Equal entries are not always repeated. The source made the active and inactive calls. No cut-off for these calls is given here.

Legend:
Carbonic anhydrase 2 [1] = target: T1, Carbonic anhydrase 2 (Homo sapiens, UniProt P00918); assay: Inhibition of human carbonic anhydrase II; conditions: read-out: I50
How it was run: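 CA II was affinity-purified from human erythrocytes. CO2 hydration was assayed by pH stat in 0.02 M Tris chloride, pH 8.6, at 2 °C with CO2–air (5:95) bubbled at 150 mL/min. The 0.025 N NaOH volume needed to hold pH 8.3 over 3 min was recorded, with inhibitor added before enzyme. I50 was read from semilog plots of % inhibition versus log concentration.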

Oryctolagus cuniculus [2] = assay: Ability to penetrate the albino rabbit eye and to inhibit the target enzyme in an homogenate of the iris-ciliary body at 1 hr postdosing, ex vivo when dosed in 0.5% aqueousi (hydroxymethyl) cellulose.; assay type: functional
How it was run: (§1)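 Albino rabbits received one 50 μL drop of test suspension topically; 1 h after dosing the iris-ciliary body was homogenized and its carbonic anhydrase activity measured ex vivo. Screening used 0.5%, with lower concentrations for some compounds. Reference suspensions were given as 0.1% in 0.5% aqueous (hydroxyethyl)cellulose.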

Oryctolagus cuniculus [3] = organism: Oryctolagus cuniculus; assay: Maximum Intraocular pressure reduction in alpha-CT rabbits at the dose (as a 50 microL drop of suspension in 0.5% aqueous cellulose); assay type: functional
How it was run: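 α-Chymotrypsinized rabbits received a 50 μL topical drop of test suspension. IOP was read before dosing and at 0.5, 1, 2, 3, 4 and 5 h after. The value is the maximum fall from the pre-dose reading. Parallel control groups got a drop of 0.5% aqueous (hydroxyethyl)cellulose.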

Oryctolagus cuniculus [4] = assay: Ability to penetrate the albino rabbit eye and to inhibit the target enzyme in an homogenate of the iris-ciliary body at 1 hr postdosing, ex vivo when dosed in 0.1% aqueousi (hydroxymethyl) cellulose.; assay type: functional; how it was run: as §1
Carbonic anhydrase 2 [5] = target: T1, Carbonic anhydrase 2; assay: Compound was tested in vitro for binding affinity against human carbonic anhydrase II; (ki*10e-9)
How it was run: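 Fluorescence competition against dansylamide used purified human erythrocyte CA II (1×10^-7 M) and dansylamide (2×10^-6 M) in pH 7.4, 0.1 ionic strength phosphate buffer at 37 °C. Excitation was 280 nm and emission 460 nm, with stepwise addition of test compound in buffer.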

[6] = Partition coefficient (logD7.4); assay type: physicochemical; conditions: octanol/water, pH 7.4
How it was run: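 Compound was equilibrated between 1-octanol and 0.1 ionic strength pH 7.4 phosphate buffer; each phase was quantified by UV spectrophotometry.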

[7] = Aqueous solubility (25 degree C); assay type: physicochemical; conditions: read-out: S
[8] = Ionization constant (pKa); assay type: physicochemical
How it was run: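 The half-neutralization point was found by titration with 0.5 N NaOH and 0.5 N HCl in 30% EtOH–H2O using a glass electrode.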

Oryctolagus cuniculus [9] = assay: Ability to penetrate the albino rabbit eye and to inhibit the target enzyme in an homogenate of the iris-ciliary body at 1 hr postdosing, ex vivo when dosed in 0.05% aqueousi (hydroxymethyl) cellulose.; assay type: functional; how it was run: as §1
[10] = Solubility (pH 7.4, 25 degree C); assay type: physicochemical; conditions: buffer, read-out: S
[11] = Solubility measured in water; assay type: physicochemical; conditions: read-out: S
How it was run: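 Solubility was measured in water at 25 °C.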

[12] = Solubility measured pH 7.4 at 25 degree C; assay type: physicochemical; conditions: buffer, read-out: S

Compound | IC50 (Carbonic anhydrase 2 [1]) [nM] | Inhibition (Oryctolagus cuniculus [2]) | Inhibition (Oryctolagus cuniculus [4]) [%] | also measured
Cl.NS(=O)(=O)c1cc(S(=O)(=O)c2ccccc2CNCc2ccccn2)cs1 | 15 | 88% | 88 | Max IOP reduction (Oryctolagus cuniculus [3]): -6.5 mmHg
CN1CCN(Cc2ccc(S(=O)(=O)c3csc(S(N)(=O)=O)c3)cc2)CC1.Cl | 11 | 92% | 90 | logD [6]: 0.38; solubility [7]: > 43000 µg/mL; pKa [8]: 9.25; Inhibition (Oryctolagus cuniculus [9]): 29%; solubility [10]: > 56000 µg/mL
COc1ccc(C(=O)c2coc(S(N)(=O)=O)c2)cc1 | 2 | 67% | 13 | –
NS(=O)(=O)c1cc(S(=O)(=O)c2ccc(O)cc2)cs1 | 5 | 82% | – | pKa [8]: 9.2; Ki (Carbonic anhydrase 2 [5]): 8 nM
COc1ccc(S(=O)(=O)c2csc(S(N)(=O)=O)c2)cc1 | 45 | 68% | – | pKa [8]: 8.78
NS(=O)(=O)c1cc(S(=O)(=O)c2cccc(O)c2)cs1 | 2.1 | 86% | – | –
CCN(CC)Cc1cc(S(=O)(=O)c2coc(S(N)(=O)=O)c2)ccc1O.Cl | 10 | 82% | 58 | Ki (Carbonic anhydrase 2 [5]): 4 nM
CN1CCN(Cc2ccc(C(=O)c3csc(S(N)(=O)=O)c3)cc2)CC1.Cl | 4 | 90% | – | logD [6]: 0.362; solubility [11]: 5000 µg/mL; solubility [12]: 2000 µg/mL; pKa [8]: 9.32
CC(C)CNCc1ccccc1S(=O)(=O)c1csc(S(N)(=O)=O)c1.Cl | 18 | 62% | 47 | Ki (Carbonic anhydrase 2 [5]): 21.1 nM
Cc1ccc(S(=O)(=O)c2csc(S(N)(=O)=O)c2)cc1 | 3.2 | 86% | – | –
Cc1ccc(S(=O)(=O)c2coc(S(N)(=O)=O)c2)cc1 | 4.2 | 96% | 36 | –
Cl.NS(=O)(=O)c1cc(C(=O)c2ccc(CN3CCOCC3)cc2)cs1 | 3.7 | 73% | – | logD [6]: 1.18; solubility [11]: 12100 µg/mL; pKa [8]: 9.28; Ki (Carbonic anhydrase 2 [5]): 3.32 nM; Max IOP reduction (Oryctolagus cuniculus [3]): -2.2 mmHg; solubility [10]: 70 µg/mL
CN1CCN(Cc2ccccc2S(=O)(=O)c2csc(S(N)(=O)=O)c2)CC1.Cl | 23 | 77% | 65 | logD [6]: 1.13; solubility [7]: > 64000 µg/mL; pKa [8]: 8.8; Max IOP reduction (Oryctolagus cuniculus [3]): -2.7 mmHg
CC(C)CNCc1ccc(S(=O)(=O)c2csc(S(N)(=O)=O)c2)cc1.Cl | 13 | 87% | 63 | Ki (Carbonic anhydrase 2 [5]): 6.5 nM
CN(C)Cc1cc(S(=O)(=O)c2csc(S(N)(=O)=O)c2)ccc1O.Cl | 9 | 57% | 40 | –
CCN(CC)Cc1cc(S(=O)(=O)c2csc(S(N)(=O)=O)c2)ccc1O.Cl | 9 | 71% | – | –
NS(=O)(=O)c1cc(S(=O)(=O)c2ccc(O)cc2)co1 | 4.2 | 54% | 100 | –
CCCCNCc1ccc(S(=O)(=O)c2csc(S(N)(=O)=O)c2)cc1.Cl | 29 | 87% | 48 | –
Cl.NS(=O)(=O)c1cc(S(=O)(=O)c2ccc(CN3CCOCC3)cc2)cs1 | 7.6 | 83% | – | logD [6]: 0.978; pKa [8]: 8.84; Ki (Carbonic anhydrase 2 [5]): 1.43 nM; solubility [10]: 850 µg/mL
CCN(CC)Cc1ccc(S(=O)(=O)c2csc(S(N)(=O)=O)c2)cc1O.Cl | 16 | 84% | – | –
CC(C)CN(C)Cc1cc(S(=O)(=O)c2csc(S(N)(=O)=O)c2)ccc1O.Cl | 5 | 90% | 26 | –
CN(C)Cc1cc(S(=O)(=O)c2coc(S(N)(=O)=O)c2)ccc1O.Cl | 7 | 81% | 78 | Ki (Carbonic anhydrase 2 [5]): 2.34 nM and 4.9 nM
CC(C)(C)NCc1ccc(S(=O)(=O)c2csc(S(N)(=O)=O)c2)cc1.Cl | 36 | 61% | – | logD [6]: -0.143; solubility [7]: 4500 µg/mL; pKa [8]: 9.3
CC(C)CNCc1ccc(S(=O)(=O)c2csc(S(N)(=O)=O)c2)cc1O | 14 | – | – | –
COc1ccc(S(=O)(=O)c2coc(S(N)(=O)=O)c2)cc1 | 2.5 | 68% and 97% | 95 | logD [6]: 1.17; pKa [8]: 6.32
Cl.NS(=O)(=O)c1cc(S(=O)(=O)c2ccc(CNCc3ccccn3)cc2)cs1 | 8 | 92% | 75 | –

Second part, led by results:

IC50 (Carbonic anhydrase 2 [1]) [nM] | Compound | Inhibition (Oryctolagus cuniculus [2]) | Inhibition (Oryctolagus cuniculus [4]) [%] | also measured
6.4 | CN(C)Cc1cc(C(=O)c2csc(S(N)(=O)=O)c2)ccc1O.Cl | 59% | – | Ki (Carbonic anhydrase 2 [5]): 34.4 nM
2 | Cc1ccc(C(=O)c2csc(S(N)(=O)=O)c2)cc1 | 26% | – | –
12 | CCCCNCc1ccc(C(=O)c2csc(S(N)(=O)=O)c2)cc1.Cl | 95% | 68 | logD [6]: 0.568; solubility [7]: 2400 µg/mL; pKa [8]: 9.32; solubility [10]: 460 µg/mL
4.5 | CNCc1ccc(C(=O)c2csc(S(N)(=O)=O)c2)cc1.Cl | 67% | 13 | –
5 | Cl.NS(=O)(=O)c1cc(C(=O)c2cccc(CN3CCOCC3)c2)cs1 | 90% | – | logD [6]: 1.11; solubility [7]: 4800 µg/mL; pKa [8]: 9.03; Ki (Carbonic anhydrase 2 [5]): 10.8 nM
9 | CC(C)CN(C)Cc1cc(C(=O)c2csc(S(N)(=O)=O)c2)ccc1O.Cl | 58% | – | –
4.8 | CC(C)CNCc1ccc(C(=O)c2csc(S(N)(=O)=O)c2)cc1.Cl | 87% | 77 | Max IOP reduction (Oryctolagus cuniculus [3]): inactive
12 | CC(C)CNCc1cccc(S(=O)(=O)c2csc(S(N)(=O)=O)c2)c1.Cl | 84% | – | –
22 | CC(C)NCc1cccc(S(=O)(=O)c2csc(S(N)(=O)=O)c2)c1.Cl | 71% | – | –
3.2 | COc1ccc(C(=O)c2csc(S(N)(=O)=O)c2)cc1 | 31% | – | –
2.4 | Cl.NS(=O)(=O)c1cc(C(=O)c2ccc(CNCc3ccccc3)cc2)cs1 | 81% | – | –
7 | CCN(CC)Cc1cc(C(=O)c2csc(S(N)(=O)=O)c2)ccc1O.Cl | 55% | 54 | Ki (Carbonic anhydrase 2 [5]): 18.6 nM
13 | CC(C)CNCc1cccc(C(=O)c2csc(S(N)(=O)=O)c2)c1.Cl | 68% | – | Ki (Carbonic anhydrase 2 [5]): 14.5 nM
9 | CC(C)CCNCc1cccc(C(=O)c2csc(S(N)(=O)=O)c2)c1.Cl | 82% | – | –
26 | CCC(C)NCc1cccc(S(=O)(=O)c2csc(S(N)(=O)=O)c2)c1.Cl (centres undefined) | 72% | – | logD [6]: 0.477; solubility [7]: 20000 µg/mL; pKa [8]: 9.05; Max IOP reduction (Oryctolagus cuniculus [3]): -2.3 mmHg
2.5 | NS(=O)(=O)c1cc(C(=O)c2ccc(O)cc2)cs1 | 83% | – | –
